Assay outcomes: PubChem BioAssay, several laboratories
Only some compounds are listed: those with a hit (about 2.2% of all), similar ones and a draw of the others.
IEC-6 cytotox: kills IEC-6 intestinal cells in KLF5 counter-screen | inhibition, % at 5 µM | IEC-6 cytotoxicity, luminescence viability | 290,000 tested, 0.78% active; in the data active = inhibition above about 22%;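 also: 0% = plate median of test compound wells and 100% = cytotoxic reference compound wells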
b-catenin transl: alters nuclear translocation of beta-catenin in HeLa cells. 190,000 tested, 0.3% active. AID 1665. nuclear translocation activity, % at 5 µM. immunofluorescence imaging;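 active = nuclear translocation activity above 50% at 5 µM, with a well cell count of 50 or more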;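 also: per-cell ratio of nuclear to cytoplasmic median beta-catenin stain intensity; plate controls were DMSO negative control for no effect and GSK-3 inhibitor IX positive control for full effect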
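Assay system: human HeLa cells, native beta-catenin; doses: 5 µM primary, 0.02–20 µM confirmation; incubation: compound treatment 24 h, 37°C, 5% CO2; technique: fluorescence imaging of beta-catenin antibody stain plus DAPI; measure: % activation, nuclear-to-cytoplasmic median beta-catenin signal ratio per cell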
APP transl inh: APP translation inhibition; SH-SY5Y APP 5'UTR-luciferase reporter, luminescence; inhibition, % at 2 µM; 190,000 tested, 0.82% active; AID 1285;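 active = inhibition above a set limit, derived from the sample mean plus 3 SD, cut at about 45% in these data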
BaF3 parental: reduces parental Ba/F3 cell viability, JAK2V617F counter-screen; inhibition, % at 5.6 µM; CellTiter-Glo ATP luminescence; 220,000 tested, 1.1% active;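 active = inhibition above a per-campaign cutoff, the mean inhibition of all tested compounds plus 3 SD, cut at about 27% in these data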;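 also: 0% = DMSO wells and 100% = JAK Inhibitor I control wells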
MT stabilizer: stabilizes microtubules in HeLa cells; HeLa tubulin immunostaining HCS, 24 h; share of cells brighter than vehicle mean+2SD; % tubulin-high responders, % at 10 µM; 200,000 tested, 0.83% active; AID 2205;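 active = plate Z-score above 3 for both tubulin-high and condensed-nucleus cell shares, with cell loss under 80%, at 10 µM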;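 also: anti alpha tubulin signal scored within the nucleus-defined area of each cell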
Ba/F3 V617F tox: loss of viability in JAK2V617F-driven Ba/F3 cells. Ba/F3 EpoR-JAK2V617F viability, ATP luminescence. inhibition, % at 5.6 µM. 220,000 tested, 1.1% active. AID 1446;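 active = inhibition above the campaign mean plus 3 SD over all tested compounds, cut at about 24% in these data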;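 also: cytokine-independent growth of Ba/F3 cells driven by EpoR plus mutant JAK2; 0% = DMSO-treated cells and 100% = JAK inhibitor I control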
BaF3 tox 2: parental Ba/F3 viability inhibition for JAK2V617F counter-screen; shares compounds with Ba/F3 V617F tox; CellTiter-Glo luminescence; cells kept alive by added IL-3; inhibition, % at 5.6 µM; 580 tested, 31% active; AID 1520;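 active = cell growth inhibition above the hit limit set in the earlier mutant JAK2 cell screen, cut at about 27% in these data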;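 also: plate controls were DMSO-treated cells for no effect and JAK Inhibitor I control wells for full effect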
JAK2V617F confrm: confirmation: loss of viability in JAK2V617F-dependent Ba/F3 cells; 580 tested, 66% active; Ba/F3 EpoR-JAK2V617F viability, CellTiter-Glo luminescence; shares compounds with Ba/F3 V617F tox; AID 1521; inhibition, % at 5.6 µM;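 active = mean inhibition above the hit cutoff derived in the earlier primary screen, cut at about 25% in these data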;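 also: 0% = DMSO-treated cells and 100% = JAK inhibitor I control wells; higher means lower luminescence from reduced cell ATP and viability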
Starred values were filed as active, the others as inactive; · = no result shown.

SMILES | IEC-6 cytotox | b-catenin transl | APP transl inh | BaF3 parental | MT stabilizer | Ba/F3 V617F tox | BaF3 tox 2 | JAK2V617F confrm
COc1ccc(Cl)cc1Nc1nc(C)nc2c1oc1ccccc12 | 15 | · | · | · | · | · | · | ·
CC1=CC(C)C2(CO)COC(c3ccccc3O)C1C2C (stereo not given) | -3 | -4 | 3 | 3 | 1 | 58* | -5 | 1
Nc1c(C(=O)OCC2CCCO2)c2nc3ccccc3nc2n1-c1ccc2c(c1)OCCO2 (stereo not given) | -8 | 5 | -7 | 2 | 3 | 96* | -5 | -10
COc1cccc(Cn2cc(C)cc(NC(=O)NCc3ccccc3)c2=O)c1 | 6 | · | · | · | · | · | · | ·
CCCCN(CC)Cc1ccc(CNC(=O)Nc2ccc(Cl)cc2)o1 | 18 | -1 | -7 | -1 | 2 | 47* | 14 | 42*
COc1ccc(NC(=O)c2ccc(F)c(F)c2)c2ccccc12 | 2 | · | · | · | · | · | · | ·
CCN(CC)C(=O)CN1CCC(c2nc3cc(C)c(C)cc3[nH]2)CC1 | -4 | · | · | · | · | · | · | ·
COCCN(CC(=O)NCC1CCCO1)C(=O)CCC(=O)Nc1cc(C)on1 (stereo not given) | -6 | -1 | -3 | 1 | 2 | 35* | -5 | -8
Cn1c(=N)n(CC(O)c2cccc3ccccc23)c2ccccc21 (stereo not given) | 10 | 0 | -4 | -7 | 5 | 41* | -1 | 28*
Cc1ccc(NC2CCCN(C(=O)c3ccccc3-c3ncc[nH]3)C2)cc1C (stereo not given) | 4 | · | · | · | · | · | · | ·
COc1ccc(C2c3ccc4ccccc4c3Oc3ncn(CCCO)c(=N)c32)cc1OC (stereo not given) | 6 | 44 | · | 1 | · | 81* | 0 | 8
CC1Oc2ccccc2N(CC(=O)NC2CCCCC2)C1=O (stereo not given) | -4 | · | · | · | · | · | · | ·
Cc1cccnc1Nc1nc(-c2ccc(O)c(O)c2)cs1 | 14 | · | -39 | 25 | 3 | 81* | 25 | 93*
COc1ccccc1NC(=O)C1C2CCCCC21 (stereo not given) | -3 | -7 | 2 | 2 | 2 | 94* | -8 | -8
N#Cc1ccc(C(=O)OCC(=O)N2CCOCC2)cc1 | 2 | · | · | · | · | · | · | ·
CC(=O)c1ccc(N2CCN(c3ccc(C(F)(F)F)cn3)CC2)cc1 | 1 | -2 | -17 | 10 | 2 | 1 | · | ·
O=C(N1CCOCC1)N1CCN(S(=O)(=O)c2cccc([N+](=O)[O-])c2)CC1 | 2 | · | · | · | · | · | · | ·
Nc1c(-c2ccccc2)cnn1-c1ccc(C(=O)O)cc1 | 0 | · | -137 | 1 | 2 | 53* | -3 | -2
O=[N+]([O-])c1cccc(-c2cc3cccc[n+]3cc2-c2cccc([N+](=O)[O-])c2)c1 | 1 | · | 1 | 0 | 5 | 3 | · | ·
Cc1ccc(C(=O)n2c(N)nc3ccccc32)cc1 | 9 | -1 | -35 | 21 | 5 | 51* | 6 | -1
Cc1c(C(=O)NC2=NCCS2)cccc1[N+](=O)[O-] | 8 | · | · | · | · | · | · | ·
Nc1ccc2nn(-c3ccc(F)cc3)nc2c1 | 2 | · | · | · | · | · | · | ·
COc1ccc(OCC(O)Cn2c(=N)n(CCN3CCCCC3)c3ccccc32)cc1 (stereo not given) | 1 | -3 | 15 | 14 | 4 | 34* | 0 | 20
COCCn1c(=S)[nH]c2cc(C(=O)N3CCN(c4ccc(F)cc4)CC3)ccc2c1=O | -3 | 2 | -2 | 1 | 2 | 51* | 3 | 5
O=C(/C(N=Nc1cccc([N+](=O)[O-])c1)=C(/O)c1ccc(Br)cc1)C(F)(F)F | 0 | 0 | · | 0 | · | -3 | · | ·
SMILES | IEC-6 cytotox | b-catenin transl | APP transl inh | BaF3 parental | MT stabilizer | Ba/F3 V617F tox | BaF3 tox 2 | JAK2V617F confrm
CCOc1ccc(S(=O)(=O)N(CC)CC)cc1N | 6 | 0 | -1 | 1 | 5 | -1 | · | ·
COC(=O)c1ccc(N2CCN(S(=O)(=O)c3ccc4ccccc4c3)CC2)c([N+](=O)[O-])c1 | 2 | 1 | · | 2 | 1 | -2 | · | ·
CCOc1cc(S(=O)(=O)n2ccc(C)n2)ccc1Br | 2 | -1 | 11 | 13 | 4 | 30* | -8 | -3
COc1ccc2nc(NC(=O)CN3CCOCC3)sc2c1 | -1 | -4 | -5 | 5 | 3 | 83* | 1 | -6
O=C(Nc1cc(S(=O)(=O)N2CCCCC2)ccc1Cl)c1ccccc1NS(=O)(=O)c1ccc(F)cc1 | 6 | 0 | -1 | 15 | 6 | 28* | 70* | 79*
Cn1c(=O)[nH]c(=O)c2c1nc(SCCCO)n2CCCc1ccccc1 | -4 | · | · | · | · | · | · | ·
O=C(NCc1ccccc1)C(c1ccco1)N(C(=O)c1csnn1)c1ccccc1 (stereo not given) | 2 | · | · | · | · | · | · | ·
COc1cccc(Nc2nc(N)nc(CCl)n2)c1 | 3 | 0 | · | -4 | · | -4 | · | ·
CC1CCCC(NC(=O)NC(=O)CCl)C1C (stereo not given) | 0 | · | -23 | -9 | 3 | 58* | -4 | 83*
C=CCOc1nc2c(c(=O)n(C)c(=O)n2C)n1Cc1ccc(Cl)cc1 | 2 | -2 | -21 | 14 | 2 | 24* | 62* | 53*
NC(N)=Nc1cc2ccccc2c2ccccc12 | 9 | 2 | · | 9 | · | 28* | 3 | 33*
O=C(Nc1nonc1-c1ccc(F)cc1)c1ccco1 | -4 | · | · | · | · | · | · | ·
Cc1ccc(C)c(Oc2nnnn2-c2ccccc2)c1 | -5 | 2 | 9 | 7 | 5 | 1 | · | ·
CN(C)c1ccc(C(=O)/C=C/c2ccccc2)cc1 | -1 | -3 | -140 | 9 | 1 | 2 | · | ·
O=C1OC(/C(=C\Nc2cc(Cl)ccc2O)[N+](=O)[O-])c2ccccc21 (stereo not given) | -3 | 1 | -43 | 13 | 3 | 46* | 4 | 56*
